Among the data in ChEMBL document CHEMBL1137210, “DNA binding ligands with improved in vitro and in vivo potency against drug-resistant Staphylococcus aureus” (2004) are MIC and Efficacy values, retold here.

What all share (assay type): functional
Experiment [1] deals with Staphylococcus aureus. As to the kind of experiment: Minimum inhibitory concentration required for antibacterial activity against methicillin-resistant Staphylococcus aureus 27660.
Experiment [2] deals with Staphylococcus aureus. Description: Minimum inhibitory concentration required for antibacterial activity against methicillin-susceptible Staphylococcus aureus 13709.
Experiment [3] concerns Staphylococcus aureus. Description: Minimum inhibitory concentration required for antibacterial activity against methicillin-resistant Staphylococcus aureus with 2% human plasma albumin. In short, it runs like this:
(§1)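 MRSA ATCC 27660, with 2% human plasma albumin added to the test medium during MIC determination.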

In experiment [4] the test system is Mus musculus. As to the kind of experiment: No. of mice survived infected intraperitoneally with methicillin-resistant Staphylococcus aureus after 5 days of treatment at a dose of 1 mg/kg (Total mice tested 5). In short, it runs like this: (§2)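 Mouse peritonitis model: intraperitoneal infection with a 5–10 × LD50 inoculum of MRSA ATCC 27660. A single intravenous dose was given 1 h post-infection, alongside vehicle and vancomycin controls. Animals were monitored for 5 days, with survival as the primary endpoint; 5 mice per dose group.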

For experiment [5], the system named is Mus musculus. As to the kind of experiment: No. of mice survived infected intraperitoneally with methicillin-resistant Staphylococcus aureus after 5 days of treatment at a dose of 10 mg/kg (Total mice tested 5). A digest of the protocol: as §2
Experiment [6] concerns Staphylococcus aureus. Description: Minimum inhibitory concentration required for antibacterial activity against methicillin-resistant Staphylococcus aureus with 2% human plasma albumin; value ranges from 0.25-1. In short, it runs like this: as §1
The test system of experiment [7] is Mus musculus. As to the kind of experiment: No. of mice survived infected intraperitoneally with methicillin-resistant Staphylococcus aureus after 5 days of treatment at a dose of 3 mg/kg (Total mice tested 5). In short, it runs like this:
as §2

In experiment [8] the test system is Staphylococcus aureus. Description: Minimum inhibitory concentration required for antibacterial activity against methicillin-resistant Staphylococcus aureus 27660; value ranges from 0.03-0.06.
The test system of experiment [9] is Mus musculus. Description: No. of mice survived infected intraperitoneally with methicillin-resistant Staphylococcus aureus after 5 days of treatment at a dose of 25 mg/kg (Total mice tested 5). The conditions noted are these: route intravenous. In short, it runs like this: as §2
In experiment [10] the test system is Staphylococcus aureus. Description: Minimum inhibitory concentration required for antibacterial activity against methicillin-susceptible Staphylococcus aureus 13709; value ranges from <0.03-0.06.
The test system of experiment [11] is Staphylococcus aureus. As to the kind of experiment: Minimum inhibitory concentration required for antibacterial activity against methicillin-resistant Staphylococcus aureus with 4% human plasma albumin. In short, it runs like this:
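MIC against MRSA determined with 4% human plasma albumin present in the test medium.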

Experiment [12] concerns Staphylococcus aureus. Description: Minimum inhibitory concentration required for antibacterial activity against methicillin-resistant Staphylococcus aureus with 2% human plasma albumin; value ranges from 1-2. A digest of the protocol:
as §1

For experiment [13], the system named is Staphylococcus aureus. Description: Minimum inhibitory concentration required for antibacterial activity against methicillin-resistant Staphylococcus aureus 27660; value ranges from 0.25-0.5.
Experiment [14] concerns Staphylococcus aureus. Description: Minimum inhibitory concentration required for antibacterial activity against methicillin-susceptible Staphylococcus aureus 13709; value ranges from 0.13-0.06.
The subject of experiment [15] is Staphylococcus aureus. Description: Minimum inhibitory concentration required for antibacterial activity against vancomycin-resistant Staphylococcus aureus HMC3.
The test system of experiment [16] is Staphylococcus aureus. Description: Minimum inhibitory concentration required for antibacterial activity against methicillin-resistant Staphylococcus aureus with 2% human plasma albumin; value ranges from 0.13-1. A digest of the protocol: as §1
Another experiment deals with Streptococcus pneumoniae. Description: Minimum inhibitory concentration required for antibacterial activity against penicillin-resistant Streptococcus pneumoniae 51422.
The test system of experiment [17] is Staphylococcus aureus. As to the kind of experiment: Minimum inhibitory concentration required for antibacterial activity against methicillin-susceptible Staphylococcus aureus 13709; value ranges from 0.03-0.06.
The subject of a further experiment is Enterococcus faecium. As to the kind of experiment: Minimum inhibitory concentration required for antibacterial activity against vancomycin-resistant Enterococcus faecium 51559.
The subject of experiment [18] is Staphylococcus aureus. As to the kind of experiment: Minimum inhibitory concentration required for antibacterial activity against methicillin-resistant Staphylococcus aureus 27660; value ranges from 0.06-0.13.
In experiment [19] the test system is Staphylococcus aureus. Description: Minimum inhibitory concentration required for antibacterial activity against methicillin-resistant Staphylococcus aureus with 2% human plasma albumin; value ranges from 0.13-0.25. A digest of the protocol: as §1
[20] abbreviates: Staphylococcus aureus, Plasma, read-out: MIC.

By MIC is commonly meant the lowest concentration that inhibits growth of the organism.

Molecules are shown by their SMILES. Values after ≈ are worked out from the molar mass of the structure shown. Where only a bound is given, the exact number is not on record here.

As to `COC1CCN(CCNC(=O)c2cc(NC(=O)c3ccc(NC(=O)c4cc(NC(=O)c5cc6ccccc6cn5)cn4C)cc3)cn2C)CC1`, the minimal inhibitory concentration (MIC) in the experiment with Staphylococcus aureus [1] amounted to 1 µg/mL (≈ 1.48 µM); against Staphylococcus aureus [2], 1 µg/mL (≈ 1.48 µM); in the experiment on Staphylococcus aureus [3] (setting [20]) it was 8 µg/mL (≈ 11.8 µM).

In the case of `Cn1cc(NC(=O)c2ccc(NC(=O)c3cc(NC(=O)c4cc5ccccc5cn4)cn3C)cc2)cc1C(=O)NCCN1CCN(CCO)CC1`, the minimum inhibitory concentration (MIC) is 16 µg/mL (≈ 23.1 µM) with Staphylococcus aureus [1], 32 µg/mL (≈ 46.3 µM) in the experiment with Staphylococcus aureus [2] and above 32 µg/mL in the experiment on Staphylococcus aureus [3] (setting [20]).

For the compound `Cn1cc(NC(=O)c2cc3ccccc3cn2)cc1C(=O)Nc1ccc(C(=O)Nc2cn(C)c(C(=O)NCCN3CCC(O)CC3)n2)cc1`, the Efficacy with Mus musculus [4] worked out at 0; with Mus musculus [5], 5; with Mus musculus [7], 2; in the experiment on Mus musculus [9] it was 5. Also, the minimal inhibitory concentration (MIC) came out at 1 µg/mL (≈ 1.51 µM) against Staphylococcus aureus [6], 0.06 µg/mL (≈ 0.0904 µM) against Staphylococcus aureus [8] and 0.06 µg/mL (≈ 0.0904 µM) against Staphylococcus aureus [10].

For the compound `Cn1cc(NC(=O)c2ccc(NC(=O)c3cc(NC(=O)c4cc5ccccc5cn4)cn3C)cc2)cc1C(=O)NCCN1CCC(O)CC1`, the MIC in the experiment on Staphylococcus aureus [1] came to 0.5 µg/mL (≈ 0.754 µM); against Staphylococcus aureus [2], 0.5 µg/mL (≈ 0.754 µM); in the experiment on Staphylococcus aureus [11] it was 16 µg/mL (≈ 24.1 µM).

Turning to `COCCN(CCNC(=O)c1nc(NC(=O)c2ccc(NC(=O)c3cc(NC(=O)c4cc5ccccc5cn4)cn3C)cc2)cn1C)CCOC`, the MIC is 2 µg/mL (≈ 2.87 µM) with Staphylococcus aureus [12], 0.5 µg/mL (≈ 0.719 µM) in the experiment on Staphylococcus aureus [13] and 0.13 µg/mL (≈ 0.187 µM) in the experiment with Staphylococcus aureus [14]. The compound also showed an Efficacy with Mus musculus [9] of 0.

In the case of `Cn1cc(NC(=O)c2cc3ccccc3cn2)cc1C(=O)Nc1ccc(C(=O)Nc2cn(C)c(C(=O)NCCN3CCN(CCO)CC3)n2)cc1`, the figures for the minimal inhibitory concentration (MIC) against Staphylococcus aureus [1], against Staphylococcus aureus [2] and with Staphylococcus aureus [3] (setting [20]) were 0.06 µg/mL (≈ 0.0866 µM), 0.06 µg/mL (≈ 0.0866 µM) and 1 µg/mL (≈ 1.44 µM), respectively. Further, the Efficacy in the experiment on Mus musculus [9] is given as 5.

With `Cn1cc(NC(=O)c2cc3cc4c(cc3s2)OCO4)cc1C(=O)Nc1ccc(C(=O)Nc2cn(C)c(C(=O)NCCN3CCC(O)CC3)n2)cc1`, the MIC was 0.008 µg/mL (≈ 0.0112 µM) with Staphylococcus aureus [15], 0.008 µg/mL (≈ 0.0112 µM) with Staphylococcus aureus [1], 0.008 µg/mL (≈ 0.0112 µM) against Staphylococcus aureus [2] and 1 µg/mL (≈ 1.4 µM) against Staphylococcus aureus [16]. Further, the Efficacy with Mus musculus [4] is 3; in the experiment on Mus musculus [7] it was 4.

In the case of `Cn1cc(NC(=O)c2ccc(NC(=O)c3cc(NC(=O)c4cc5ccccc5cn4)cn3C)cc2)cc1C(=O)NCCN1CCOCC1`, the MIC was found to be 0.25 µg/mL (≈ 0.385 µM) in the experiment with Staphylococcus aureus [15]; 0.06 µg/mL (≈ 0.0925 µM) against Staphylococcus aureus [1]; 0.06 µg/mL (≈ 0.0925 µM) in the experiment on Streptococcus pneumoniae; 0.06 µg/mL (≈ 0.0925 µM) with Staphylococcus aureus [17]; 0.06 µg/mL (≈ 0.0925 µM) against Staphylococcus aureus [2]; 1 µg/mL (≈ 1.54 µM) in the experiment on Enterococcus faecium. The MIC against Staphylococcus aureus [18] worked out at 0.13 µg/mL (≈ 0.2 µM); in the experiment on Staphylococcus aureus [3], 1 µg/mL (≈ 1.54 µM); in the experiment with Staphylococcus aureus [3] (setting [20]) it was 1 µg/mL (≈ 1.54 µM). Besides, the Efficacy in the experiment with Mus musculus [5] came out at 3; in the experiment on Mus musculus [7] it was 0; in the experiment with Mus musculus [9], 5.

Consider `COCCN(CCNC(=O)c1cc(NC(=O)c2ccc(NC(=O)c3cc(NC(=O)c4cc5ccccc5cn4)cn3C)cc2)cn1C)CCOC`, for which the MIC against Staphylococcus aureus [1] was 8 µg/mL (≈ 11.5 µM); with Staphylococcus aureus [2], 4 µg/mL (≈ 5.76 µM); in the experiment with Staphylococcus aureus [3] (setting [20]) it was 32 µg/mL (≈ 46.1 µM).

With `Cn1cc(NC(=O)c2ccc(NC(=O)c3nc(NC(=O)c4cc5ccccc5cn4)cn3C)cc2)cc1C(=O)NCCN1CCOCC1`, the MIC stood at 16 µg/mL (≈ 24.6 µM) in the experiment with Staphylococcus aureus [1]; 0.5 µg/mL (≈ 0.77 µM) against Streptococcus pneumoniae; 2 µg/mL (≈ 3.08 µM) in the experiment with Staphylococcus aureus [2]; 0.5 µg/mL (≈ 0.77 µM) against Enterococcus faecium; 32 µg/mL (≈ 49.3 µM) with Staphylococcus aureus [3] (setting [20]).

Consider `Cn1cc(NC(=O)c2ccc(NC(=O)c3nc(NC(=O)c4cc5ccccc5cn4)cn3C)cc2)nc1C(=O)NCCN1CCOCC1`, for which the MIC came out at 0.06 µg/mL (≈ 0.0922 µM) against Staphylococcus aureus [1]; 0.25 µg/mL (≈ 0.384 µM) in the experiment with Streptococcus pneumoniae; 0.13 µg/mL (≈ 0.2 µM) in the experiment with Staphylococcus aureus [2]; 0.13 µg/mL (≈ 0.2 µM) with Enterococcus faecium; 1 µg/mL (≈ 1.54 µM) with Staphylococcus aureus [3] (setting [20]).

For the compound `COC1CCN(CCNC(=O)c2nc(NC(=O)c3ccc(NC(=O)c4cc(NC(=O)c5cc6ccccc6cn5)cn4C)cc3)cn2C)CC1`, the minimal inhibitory concentration (MIC) against Staphylococcus aureus [1] turned out to be 0.03 µg/mL (≈ 0.0443 µM); against Staphylococcus aureus [2], 0.03 µg/mL (≈ 0.0443 µM); against Staphylococcus aureus [19] it was 0.25 µg/mL (≈ 0.369 µM). The same compound yielded an Efficacy in the experiment on Mus musculus [9] of 2.

In the case of `Cn1cc(NC(=O)c2cc3ccccc3cn2)cc1C(=O)Nc1ccc(C(=O)Nc2cn(C)c(C(=O)NCCN3CCOCC3)n2)cc1`, the MIC with Staphylococcus aureus [15] was found to be 0.008 µg/mL (≈ 0.0123 µM); in the experiment with Staphylococcus aureus [1], 0.008 µg/mL (≈ 0.0123 µM); against Streptococcus pneumoniae, 0.03 µg/mL (≈ 0.0462 µM); against Staphylococcus aureus [2] it was 0.008 µg/mL (≈ 0.0123 µM); in the experiment with Enterococcus faecium it was 0.008 µg/mL (≈ 0.0123 µM); with Staphylococcus aureus [3] (setting [20]), 0.13 µg/mL (≈ 0.2 µM). In the experiment with Mus musculus [5], the Efficacy is 1.
